The values below come from ChEMBL document CHEMBL2429787, “Sulfonyl-polyol N,N-dichloroamines with rapid, broad-spectrum antimicrobial activity” (Bioorg Med Chem Lett, 2013).

pIC50: −log10 of the molar value. ≈ marks a conversion by molar mass, not a printed value.

Data set [1] concerns Staphylococcus aureus. As to the kind of experiment: Bactericidal activity against Staphylococcus aureus ATCC 29213 at pH 4 after 1 hr by CLSI method. It counts as functional. Conditions: ATCC 29213, 1 h. Put shortly:
(§1)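 MBC by modified CLSI M26-A: broth replaced with 0.9% acetate saline buffer pH 4 or PBS pH 7. Mid-log bacteria were centrifuged and resuspended in buffer, then added to serial twofold compound dilutions (final 10⁵–10⁶ CFU/mL) for 1 h at room temperature. Aliquots were plated on agar (24 h, 35 °C) and CFU counted. MBC is the lowest concentration giving >99.9% kill.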

The subject of data set [2] is Escherichia coli. As to the kind of experiment: Bactericidal activity against Escherichia coli ATCC 25922 at pH 4 after 1 hr by CLSI method. Conditions: ATCC 25922, 1 h. It is filed as functional. Put shortly: as §1
Data set [3] deals with Human adenovirus 5. As to the kind of experiment: Virucidal activity against Adenovirus 5 ATCC VR-1516 infected in human A549 cells assessed as viral cytopathic effect at pH 7 incubated for 1 hr measured after 6 days by three-fold serial dilution assay. It is filed as functional, organism-based. Conditions: for IC50: a549; for pIC50: Human mastadenovirus C, ATCC VR-1516, A549, read-out: IC50. Put shortly: (§2)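 Virus was diluted in 20 mM PBS or 5 mM acetate saline buffer with 2.5% glycerol and mixed 1:1 with threefold compound dilutions (quadruplicate) for 60 min at room temperature. It was neutralized with 2× D-MEM/F12 plus 20% FBS for 60 min, then adsorbed 1–2 h at 37 °C onto A549 (Ad5) or Vero (HSV-1) cells. Cells were washed, grown 6 days, and CPE read by CCK-8. IC50 came from a sigmoidal fit with top fixed at 100.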

The test system of data set [4] is Human alphaherpesvirus 1. As to the kind of experiment: Virucidal activity against Herpes simplex virus (type 1 / strain F) ATCC VR-733 infected in african geen monkey Vero cells assessed as viral cytopathic effect at pH 7 incubated for 1 hr measured after 6 days by three-fold serial dilution assay. It counts as functional, organism-based. Conditions: for IC50: vero; for pIC50: Human alphaherpesvirus 1, Strain F ATCC VR 733, Vero, read-out: IC50. Put shortly:
as §2

For data set [5], the system named is Human adenovirus 5. As to the kind of experiment: Virucidal activity against Adenovirus 5 ATCC VR-1516 infected in human A549 cells assessed as viral cytopathic effect at pH 4 incubated for 1 hr measured after 6 days by three-fold serial dilution assay. Conditions: for pIC50: Human mastadenovirus C, ATCC VR-1516, A549, read-out: IC50; for IC50: a549. It is filed as functional, organism-based. Put shortly: as §2

Data set [6] concerns Staphylococcus aureus. As to the kind of experiment: Bactericidal activity against Staphylococcus aureus ATCC 29213 at pH 7 after 1 hr by CLSI method. It counts as functional. Conditions: ATCC 29213, 1 h. Put shortly:
as §1

Data set [7] has as its system Escherichia coli. As to the kind of experiment: Bactericidal activity against Escherichia coli ATCC 25922 at pH 7 after 1 hr by CLSI method. Conditions: ATCC 25922, 1 h. It counts as functional. Put shortly: as §1
Data set [8] can be described thus: Toxicity in epiocular tissue irritancy model (unknown origin) assessed as tissue viability up to 46 mins relative to control. It counts as tissue-based, Eye. Conditions: read-out: Activity. In short, it runs like this: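 EpiOcular tissue model: after exposure, tissues were rinsed in PBS and held in MTT for 3 h, then extracted overnight. Viability was read from MTT absorbance against untreated control and correlated with a Draize-type irritancy score.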

In data set [9] the test system is Human adenovirus 5. As to the kind of experiment: Ratio of IC50 for Adenovirus 5 ATCC VR-1516 at pH 7 to IC50 for Adenovirus 5 ATCC VR-1516 at pH 4. It counts as functional. In short, it runs like this:
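Ad5 virucidal IC50 was determined in PBS (pH 7) and acetate saline buffer (pH 4) using 60 min room-temperature exposure, neutralization, A549 infection, 6-day CPE by CCK-8 and sigmoidal fit. The ratio is IC50 at pH 7 over IC50 at pH 4.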

Data set [10] has as its system Staphylococcus aureus. As to the kind of experiment: Ratio of MBC for Staphylococcus aureus ATCC 29213 at pH 7 to MBC for Staphylococcus aureus ATCC 29213 at pH 4. It counts as functional. In short, it runs like this: (§3)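 MBC was measured in PBS pH 7 and in acetate saline buffer pH 4 (1 h room-temperature exposure, >99.9% kill endpoint, CFU plating). The ratio is MBC at pH 7 over MBC at pH 4.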

In data set [11] the test system is Escherichia coli. As to the kind of experiment: Ratio of MBC for Escherichia coli ATCC 25922 at pH 7 to MBC for Escherichia coli ATCC 25922 at pH 4. It is filed as functional. In short, it runs like this:
as §3

Data set [12] in a line: Stability of the compound in aqueous solution. Conditions: buffer. It is filed as physicochemical.

As for `CC(C)(CS(=O)(=O)CCO)N(Cl)Cl`, the MBC in data set [1] and in data set [2] was 1 µg/mL (≈ 4 µM) each time. Also, the IC50 entry in data set [3] and in data set [4] was “ND(Unstable)” each time. Also, in data set [5], the negative logarithm of the IC50 (pIC50) is 5.64.
Take `CC(C)(CCS(=O)(=O)CC(O)C(O)CO)N(Cl)Cl` (stereo not drawn): the MBC in [6] came to 32 µg/mL (≈ 98.7 µM); in [7], 128 µg/mL (≈ 395 µM); in [1], 1 µg/mL (≈ 3.08 µM); in data set [2] it was 2 µg/mL (≈ 6.17 µM).
With `CN(CCO)S(=O)(=O)CCC(C)(C)N(Cl)Cl`, the MBC stood at 128 µg/mL (≈ 437 µM) in [6], 64 µg/mL (≈ 218 µM) in data set [7], 1 µg/mL (≈ 3.41 µM) in data set [1] and 2 µg/mL (≈ 6.82 µM) in [2]. Also, the negative logarithm of the IC50 (pIC50) is 4.85 in data set [3], 5.92 in data set [4] and 5.82 in data set [5].
For the compound `CC(C)(CCS(=O)(=O)CC(O)CO)N(Cl)Cl` (stereo not drawn), in data set [8], the viability at 46 min was 50%. Besides, the “Ratio IC50” value in [9] is 10. Further, the results for the Ratio in [10] and in data set [11] were 2 and 8, respectively. Besides, the MBC in [6] was found to be 4 µg/mL (≈ 13.6 µM); in [7] it was 16 µg/mL (≈ 54.4 µM); in [1], 2 µg/mL (≈ 6.8 µM); in [2], 2 µg/mL (≈ 6.8 µM). Besides, the pIC50 in [3] was 4.59; in data set [4], 5.82; in data set [5] it was 5.57.
As to `CC(C)(CCS(=O)(=O)CCCCC(O)CO)N(Cl)Cl` (stereo not drawn), the IC50 result in [3], in data set [4] and in [5] was “ND(Unstable)” each time.
With `CC(C)(CCS(=O)(=O)CCCCCCCCO)N(Cl)Cl`, the MBC is 128 µg/mL (≈ 367 µM) in [6] and 256 µg/mL (≈ 735 µM) in data set [7]. Further, the negative-log IC50 (pIC50) in data set [3] is 4.49. Further, in data set [5], the IC50 result is “ND(Unstable)”.
On to `CC(=O)OCC(CS(=O)(=O)CCC(C)(C)N(Cl)Cl)OC(C)=O` (stereo not drawn), for which the minimum bactericidal concentration (MBC) in [6] came to 128 µg/mL (≈ 338 µM); in data set [7], 128 µg/mL (≈ 338 µM); in data set [1], 2 µg/mL (≈ 5.29 µM); in data set [2], 1 µg/mL (≈ 2.64 µM).
With `CN(CCCO)S(=O)(=O)CCC(C)(C)N(Cl)Cl`, the IC50 result in data set [3], in data set [4] and in data set [5] was “ND(Unstable)” each time. The Stability entry in [12] is on record as “Stable”.
On to `CC(=O)OCC(O)CS(=O)(=O)CCC(C)(C)N(Cl)Cl` (stereo not drawn), for which the minimum bactericidal concentration (MBC) in data set [6] turned out to be 32 µg/mL (≈ 95.2 µM); in data set [7] it was 64 µg/mL (≈ 190 µM); in [1] it was 4 µg/mL (≈ 11.9 µM); in [2], 2 µg/mL (≈ 5.95 µM).
As for `CO[C@H]1O[C@H](CS(=O)(=O)CCC(C)(C)N(Cl)Cl)[C@@H](O)[C@H](O)[C@H]1O`, the MBC in data set [6] came to 256 µg/mL (≈ 646 µM); in [7], 512 µg/mL (≈ 1290 µM); in data set [1] it was 8 µg/mL (≈ 20.2 µM); in [2], 8 µg/mL (≈ 20.2 µM).
`CC(C)(CCS(=O)(=O)C[C@H](O)CO)N(Cl)Cl`: the MBC in data set [6] was 4 µg/mL (≈ 13.6 µM); in [7], 32 µg/mL (≈ 109 µM); in [1], 2 µg/mL (≈ 6.8 µM); in [2], 2 µg/mL (≈ 6.8 µM). Besides, the negative logarithm of the IC50 (pIC50) in data set [3] was 4.85; in [4], 5.92; in data set [5] it was 5.66.
Turning to `CC(C)(CCS(=O)(=O)CCCO)N(Cl)Cl`, the IC50 result in data set [3], in [4] and in data set [5] was “ND(Unstable)” each time.
With `CC(C)(CCS(=O)(=O)C(CO)C(O)CO)N(Cl)Cl` (stereo not drawn), the MBC in data set [6] came to 16 µg/mL (≈ 49.3 µM); in data set [7] it was 64 µg/mL (≈ 197 µM); in [1], 2 µg/mL (≈ 6.17 µM); in data set [2] it was 2 µg/mL (≈ 6.17 µM). Besides, the pIC50 in [3] is 4.72; in [4], 5.52; in [5] it was 5.82.
Consider `CC(C)(CCS(=O)(=O)CCO)N(Cl)Cl`, for which the “Ratio IC50” value in [9] stood at 3.2. The Ratio in data set [10] and in data set [11] was 16 each time. The MBC in data set [6] turned out to be 16 µg/mL (≈ 60.6 µM); in [7] it was 8 µg/mL (≈ 30.3 µM); in data set [1], 1 µg/mL (≈ 3.79 µM); in data set [2], 0.5 µg/mL (≈ 1.89 µM). Further, the negative-log IC50 (pIC50) in [3] is 5.35; in data set [4], 6.15; in data set [5], 5.85.
As to `CC(C)(CCS(=O)(=O)C[C@@H](O)CO)N(Cl)Cl`, the minimum bactericidal concentration (MBC) in data set [6] stood at 4 µg/mL (≈ 13.6 µM); in [7] it was 32 µg/mL (≈ 109 µM); in data set [1], 1 µg/mL (≈ 3.4 µM); in data set [2] it was 2 µg/mL (≈ 6.8 µM). Moreover, the figures for the pIC50 in [3], in data set [4] and in data set [5] were 4.89, 6.00 and 5.62, respectively.
As to `CC(C)(CO)CS(=O)(=O)CCC(C)(C)N(Cl)Cl`, the MBC in [6] was 128 µg/mL (≈ 418 µM); in [7], 64 µg/mL (≈ 209 µM); in data set [1], 2 µg/mL (≈ 6.53 µM); in [2], 4 µg/mL (≈ 13.1 µM). For the same compound, the pIC50 in [3] was 5.02; in data set [4], 6.05; in data set [5], 5.74.
Take `CC(C)(CCS(=O)(=O)CCC(O)CO)N(Cl)Cl` (stereo not drawn): the MBC was 16 µg/mL (≈ 51.9 µM) in data set [6], 64 µg/mL (≈ 208 µM) in data set [7], 1 µg/mL (≈ 3.24 µM) in [1] and 2 µg/mL (≈ 6.49 µM) in [2]. Moreover, the negative-log IC50 (pIC50) in [3] was 4.74; in [4] it was 5.92; in [5], 5.85.
